Measurements as given in ChEMBL document CHEMBL1158680, “Chemical constituents and biological activities of the fruit of Zanthoxylum integrifoliolum” (1999).
The source made the active and inactive calls. The calls are words filed in the database; no cut-off is given here.

Assays:
[1] = Antiplatelet activity against rabbit platelets assessed as inhibition of PAF-induced platelet aggregation at 100 ug/ml preincubated for 3 mins by turbidimetric method; assay type: functional, Oryctolagus cuniculus; set-up: scale not given: the % may be the effect or the level left
Method in brief: (§1)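 Washed rabbit platelets were preincubated with test sample or 0.5% DMSO vehicle for 3 min at 37 °C. Inducers were thrombin 0.1 U/mL, arachidonic acid 100 μM, collagen 10 μg/mL or PAF 2 nM. Turbidimetric read-out took platelet suspension absorbance as 0% and platelet-free Tyrode's as 100% aggregation, measured at 6 min. Results are mean ± SEM with n per entry.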

[2] = Antiplatelet activity against rabbit platelets assessed as inhibition of thrombin-induced platelet aggregation at 100 ug/ml preincubated for 3 mins by turbidimetric method; assay type: functional, Oryctolagus cuniculus; set-up: scale not given: the % may be the effect or the level left; method in brief: as §1
[3] = Antiplatelet activity against rabbit platelets assessed as inhibition of arachidonic acid-induced platelet aggregation at 100 ug/ml preincubated for 3 mins by turbidimetric method; assay type: functional, Oryctolagus cuniculus; set-up: scale not given: the % may be the effect or the level left; method in brief: as §1
[4] = Antiplatelet activity against rabbit platelets assessed as inhibition of arachidonic acid-induced platelet aggregation at 50 ug/ml preincubated for 3 mins by turbidimetric method; assay type: functional, Oryctolagus cuniculus; set-up: scale not given: the % may be the effect or the level left; method in brief: as §1
[5] = Antiplatelet activity against rabbit platelets assessed as inhibition of arachidonic acid-induced platelet aggregation at 20 ug/ml preincubated for 3 mins by turbidimetric method; assay type: functional, Oryctolagus cuniculus; set-up: scale not given: the % may be the effect or the level left; method in brief: as §1
[6] = Antiplatelet activity against rabbit platelets assessed as inhibition of arachidonic acid-induced platelet aggregation at 10 ug/ml preincubated for 3 mins by turbidimetric method; assay type: functional, Oryctolagus cuniculus; set-up: scale not given: the % may be the effect or the level left; method in brief: as §1
[7] = Antiplatelet activity against rabbit platelets assessed as inhibition of arachidonic acid-induced platelet aggregation at 5 ug/ml preincubated for 3 mins by turbidimetric method; assay type: functional, Oryctolagus cuniculus; set-up: scale not given: the % may be the effect or the level left
Method in brief: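 Washed rabbit platelet suspension preincubated with DMSO (0.5%, control) or sample at 37 °C for 3 min. Arachidonic acid (100 μM) then added. Turbidimetric read-out with platelet suspension as 0% and platelet-free Tyrode's solution as 100% aggregation. Percent aggregation read at 6 min. Means ± S.E.M. (n).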

[8] = (§2) Antiplatelet activity against rabbit platelets assessed as inhibition of collagen-induced platelet aggregation at 100 ug/ml preincubated for 3 mins by turbidimetric method; assay type: functional, Oryctolagus cuniculus; set-up: scale not given: the % may be the effect or the level left; method in brief: as §1
[9] = Antiplatelet activity against rabbit platelets assessed as inhibition of PAF-induced platelet aggregation at 50 ug/ml preincubated for 3 mins by turbidimetric method; assay type: functional, Oryctolagus cuniculus; set-up: scale not given: the % may be the effect or the level left; method in brief: as §1
[10] = Antiplatelet activity against rabbit platelets assessed as inhibition of PAF-induced platelet aggregation at 20 ug/ml preincubated for 3 mins by turbidimetric method; assay type: functional, Oryctolagus cuniculus; set-up: scale not given: the % may be the effect or the level left; method in brief: as §1
[11] = Antiplatelet activity against rabbit platelets assessed as inhibition of PAF-induced platelet aggregation at 10 ug/ml preincubated for 3 mins by turbidimetric method; assay type: functional, Oryctolagus cuniculus; set-up: scale not given: the % may be the effect or the level left; method in brief: as §1
Aorta [12] = experiment: Vasorelaxation activity in rat aorta assessed as inhibition of K+-induced contraction at 50 ug/ml preincubated for 15 mins relative to control; assay type: functional; set-up: scale not given: the % may be the effect or the level left
Method in brief: (§3)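 Rat aorta was preincubated with test sample or 0.1% DMSO vehicle at 37 °C for 15 min. Contraction was then evoked with high K+ (80 mM) or norepinephrine (3 μM). Response is expressed as percent of control contraction, mean ± SEM, n = 3.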

Aorta [13] = experiment: Vasorelaxation activity in rat aorta assessed as inhibition of K+-induced contraction at 15 ug/ml preincubated for 15 mins relative to control; assay type: functional; set-up: scale not given: the % may be the effect or the level left; method in brief: as §3
Aorta [14] = experiment: Vasorelaxation activity in rat aorta assessed as inhibition of K+-induced contraction at 5 ug/ml preincubated for 15 mins relative to control; assay type: functional; set-up: scale not given: the % may be the effect or the level left; method in brief: as §3
Aorta [15] = experiment: Vasorelaxation activity in rat aorta assessed as inhibition of norepinephrine-induced phasic contraction at 50 ug/ml preincubated for 15 mins relative to control; assay type: functional; set-up: scale not given: the % may be the effect or the level left; method in brief: as §3
Aorta [16] = experiment: Vasorelaxation activity in rat aorta assessed as inhibition of norepinephrine-induced phasic contraction at 15 ug/ml preincubated for 15 mins relative to control; assay type: functional; set-up: scale not given: the % may be the effect or the level left; method in brief: as §3
Aorta [17] = experiment: Vasorelaxation activity in rat aorta assessed as inhibition of norepinephrine-induced tonic contraction at 50 ug/ml preincubated for 15 mins relative to control; assay type: functional; set-up: scale not given: the % may be the effect or the level left; method in brief: as §3
Aorta [18] = experiment: Vasorelaxation activity in rat aorta assessed as inhibition of norepinephrine-induced tonic contraction at 15 ug/ml preincubated for 15 mins relative to control; assay type: functional; set-up: scale not given: the % may be the effect or the level left; method in brief: as §3
[19] = Antiplatelet activity against rabbit platelets assessed as inhibition of PAF-induced platelet aggregation at 25 ug/ml preincubated for 3 mins by turbidimetric method; assay type: functional, Oryctolagus cuniculus; set-up: scale not given: the % may be the effect or the level left; method in brief: as §1
Aorta [20] = experiment: Vasorelaxation activity in rat aorta assessed as inhibition of K+-induced contraction at 12.5 ug/ml preincubated for 15 mins relative to control; assay type: functional; set-up: scale not given: the % may be the effect or the level left; method in brief: as §3
Aorta [21] = experiment: Vasorelaxation activity in rat aorta assessed as inhibition of K+-induced contraction at 3.8 ug/ml preincubated for 15 mins relative to control; assay type: functional; set-up: scale not given: the % may be the effect or the level left; method in brief: as §3
Aorta [22] = experiment: Vasorelaxation activity in rat aorta assessed as inhibition of norepinephrine-induced phasic contraction at 12.5 ug/ml preincubated for 15 mins relative to control; assay type: functional; set-up: scale not given: the % may be the effect or the level left; method in brief: as §3
Aorta [23] = experiment: Vasorelaxation activity in rat aorta assessed as inhibition of norepinephrine-induced tonic contraction at 12.5 ug/ml preincubated for 15 mins relative to control; assay type: functional; set-up: scale not given: the % may be the effect or the level left; method in brief: as §3
[24] = Antiplatelet activity against rabbit platelets assessed as inhibition of thrombin-induced platelet aggregation at 25 ug/ml preincubated for 3 mins by turbidimetric method; assay type: functional, Oryctolagus cuniculus; set-up: scale not given: the % may be the effect or the level left; method in brief: as §1
[25] = Antiplatelet activity against rabbit platelets assessed as inhibition of arachidonic acid-induced platelet aggregation at 25 ug/ml preincubated for 3 mins by turbidimetric method; assay type: functional, Oryctolagus cuniculus; set-up: scale not given: the % may be the effect or the level left; method in brief: as §1
[26] = Antiplatelet activity against rabbit platelets assessed as inhibition of collagen-induced platelet aggregation at 25 ug/ml preincubated for 3 mins by turbidimetric method; assay type: functional, Oryctolagus cuniculus; set-up: scale not given: the % may be the effect or the level left; method in brief: as §1
Platelet [27] = experiment: as §2; assay type: functional; settings: Oryctolagus cuniculus; method in brief: as §1
Platelet [28] = experiment: (§4) Antiplatelet activity against rabbit platelets assessed as inhibition of collagen-induced platelet aggregation at 50 ug/ml preincubated for 3 mins by turbidimetric method; assay type: functional; settings: Oryctolagus cuniculus; method in brief: as §1
[29] = Antiplatelet activity against rabbit platelets assessed as inhibition of thrombin-induced platelet aggregation at 50 ug/ml preincubated for 3 mins by turbidimetric method; assay type: functional, Oryctolagus cuniculus; set-up: scale not given: the % may be the effect or the level left; method in brief: as §1
[30] = as §4; assay type: functional, Oryctolagus cuniculus; set-up: scale not given: the % may be the effect or the level left; method in brief: as §1

| Compound | Activity [1] [%] | Activity [2] [%] | Activity [3] [%] | Activity [4] [%] | Activity [5] [%] | Activity [6] [%] | Activity [7] [%] | Activity [8] [%] | other results |
| --- | --- | --- | --- | --- | --- | --- | --- | --- | --- |
| CC/C=C\C/C=C\CC/C=C/C=C/C(=O)NCC(C)(C)O | 38.4 | 89.2 | 0 | 0 | 4 | 27.8 | 46.2 | 0 | – |
| COc1ccc(-c2oc3c(OC)c(OC)cc(OC(C)=O)c3c(=O)c2OC(C)=O)cc1 | 0 | 88.5 | 0 | – | 0 | 29 | 51.1 | 5.1 | Activity [9]: 46.7%; Activity [10]: 71.2%; Activity [11]: 78%; Activity (Aorta [12]): 25.3%; Activity (Aorta [13]): 57.1%; Activity (Aorta [14]): 84.8%; Activity (Aorta [15]): 74.6%; Activity (Aorta [16]): 94.6%; Activity (Aorta [17]): 58.7%; Activity (Aorta [18]): 86.3% |
| CC/C=C/C/C=C\CC/C=C/C=C/C(=O)NCC(C)(C)O | 38.4 | 89.2 | 0 | 0 | 4 | 27.8 | 46.2 | 0 | – |
| COc1cccc2c1c1ccnc3ccc(=O)n2c31 | – | – | – | – | – | – | – | – | Activity [19]: 84.8%; Activity (Aorta [20]): 57.9%; Activity (Aorta [21]): 74.5%; Activity (Aorta [22]): 88.4%; Activity (Aorta [23]): 78.9%; Activity [24]: 90.3%; Activity [25]: 80.4%; Activity [26]: 76.3% |
| CCCCCCCCCCCC(C)=O [2-TRIDECANONE] | – | – | – | – | 63.5 | – | – | – | Activity (Platelet [27]): inactive; Activity (Platelet [28]): inactive |
| CC(=O)Oc1ccccc1C(=O)O [ASPIRIN] | – | – | – | 0 | 42.7 | 90.2 | – | – | Activity [9]: 90.1%; Activity [29]: 92.1%; Activity [30]: 87.1% |
| COc1ccc2c(c1OC)CN1CCc3cc4c(cc3[C@@H]1C2)OCO4 [CANADINE] | 54.7 | 91.2 | 45.8 | – | – | – | – | 76.4 | Activity (Aorta [12]): 13.6%; Activity (Aorta [13]): 49.8%; Activity (Aorta [14]): 82.8%; Activity (Aorta [15]): 11.2%; Activity (Aorta [16]): 79.1%; Activity (Aorta [17]): 25.6%; Activity (Aorta [18]): 70% |
| O=c1ccc2nccc3c4ccccc4n1c23 [CANTHIN-6-ONE] | 36.4 | 85.3 | 4.2 | 57.3 | – | – | – | 7.9 | – |
